Active and inactive are the calls of the source. The rule behind the calls is not given here.
What was measured:
[1] = Drug level in sodium phosphate buffer treated with 10 uM PTU after 60 mins by LC-MS/MS analysis in presence of human MPO/H2O2/Cl-; format: physicochemical; settings: 1 h
[2] = Retention time of the compound by LC-MS/MS analysis in presence of human MPO/H2O2/Cl-/excess GSH; format: physicochemical
[3] = Retention time of the compound in sodium phosphate buffer at 10 uM after 60 mins by LC-MS/MS analysis in presence of H2O2; format: physicochemical; settings: 1 h
[4] = target: T1, Thyroid peroxidase (Homo sapiens) (UniProt P07202); test: Inhibition of TPO (unknown origin) using Amplex Red as substrate assessed as formation of resorufin by measuring ratio of Kinact to Ki measured every 20 secs by spectrophotometric analysis
T1 sequence (whole entry): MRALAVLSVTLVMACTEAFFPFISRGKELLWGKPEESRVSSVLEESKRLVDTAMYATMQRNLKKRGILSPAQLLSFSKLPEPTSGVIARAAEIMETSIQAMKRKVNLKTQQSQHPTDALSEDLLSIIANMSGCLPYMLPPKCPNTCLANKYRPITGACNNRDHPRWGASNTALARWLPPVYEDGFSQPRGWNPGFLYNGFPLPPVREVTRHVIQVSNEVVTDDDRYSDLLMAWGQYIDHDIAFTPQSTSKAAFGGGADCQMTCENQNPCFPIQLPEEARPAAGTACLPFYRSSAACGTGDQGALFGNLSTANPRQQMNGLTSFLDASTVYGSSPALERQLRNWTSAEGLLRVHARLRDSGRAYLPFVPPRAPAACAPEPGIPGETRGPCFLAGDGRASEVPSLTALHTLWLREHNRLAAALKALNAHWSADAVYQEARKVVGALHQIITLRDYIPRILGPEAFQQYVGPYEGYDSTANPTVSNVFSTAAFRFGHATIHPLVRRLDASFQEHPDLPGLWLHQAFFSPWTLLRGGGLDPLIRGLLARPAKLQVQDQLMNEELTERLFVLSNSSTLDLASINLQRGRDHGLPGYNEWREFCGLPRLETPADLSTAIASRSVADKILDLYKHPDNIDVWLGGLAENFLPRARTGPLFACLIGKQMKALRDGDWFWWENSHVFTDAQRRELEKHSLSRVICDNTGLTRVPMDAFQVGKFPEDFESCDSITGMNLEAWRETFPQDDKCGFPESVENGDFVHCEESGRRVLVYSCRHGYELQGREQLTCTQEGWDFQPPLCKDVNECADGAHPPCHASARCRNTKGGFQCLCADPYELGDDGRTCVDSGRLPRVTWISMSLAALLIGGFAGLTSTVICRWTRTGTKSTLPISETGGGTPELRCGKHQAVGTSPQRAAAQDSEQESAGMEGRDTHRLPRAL
How it was run: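 Amplex Red oxidation to resorufin in 50 mM sodium phosphate pH 7.4, 150 mM NaCl, 1 mM DTPA, 2 μM H2O2, 30 μM Amplex Red, 2% DMSO. Reaction started by adding TPO. Background rate measured with bovine catalase added and subtracted. Fluorescence (ex 530/em 580) read every 20 s at room temperature. kinact/KI taken from initial rates over the first 300 s. Geometric mean of at least two experiments.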

[5] = Lipophilicity, log D of the compound at pH 7.4 by shake-flask method; format: physicochemical; settings: buffer
[6] = target: T2, Myeloperoxidase (Homo sapiens) (UniProt P05164); test: Inhibition of peroxidase activity of MPO isolated from human polynuclear leukocytes using Amplex Red as substrate assessed as formation of resorufin by measuring ratio of Kinact to Ki measured every 20 secs by spectrophotometric analysis
T2 sequence (whole entry): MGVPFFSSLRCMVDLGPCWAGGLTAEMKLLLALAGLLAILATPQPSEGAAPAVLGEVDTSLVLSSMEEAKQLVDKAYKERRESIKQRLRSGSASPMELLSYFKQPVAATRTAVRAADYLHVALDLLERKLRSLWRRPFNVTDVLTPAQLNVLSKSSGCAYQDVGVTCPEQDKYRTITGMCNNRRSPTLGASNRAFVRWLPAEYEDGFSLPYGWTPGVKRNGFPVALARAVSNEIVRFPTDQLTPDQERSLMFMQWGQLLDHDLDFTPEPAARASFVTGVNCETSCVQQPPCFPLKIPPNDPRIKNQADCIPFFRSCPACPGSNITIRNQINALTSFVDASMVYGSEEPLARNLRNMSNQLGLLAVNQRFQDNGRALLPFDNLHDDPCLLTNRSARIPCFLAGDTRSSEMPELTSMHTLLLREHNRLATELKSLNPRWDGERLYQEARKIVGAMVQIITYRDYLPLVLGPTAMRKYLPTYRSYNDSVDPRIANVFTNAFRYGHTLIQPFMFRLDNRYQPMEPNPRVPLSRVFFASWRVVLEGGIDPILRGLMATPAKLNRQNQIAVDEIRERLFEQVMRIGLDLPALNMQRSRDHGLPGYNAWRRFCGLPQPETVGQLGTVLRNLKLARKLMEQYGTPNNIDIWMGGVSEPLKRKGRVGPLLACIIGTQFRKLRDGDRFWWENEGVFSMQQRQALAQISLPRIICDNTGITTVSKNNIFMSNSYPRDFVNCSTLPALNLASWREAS
How it was run: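 Enzyme purified from human polynuclear leukocytes. Buffer: 50 mM sodium phosphate pH 7.4, 150 mM NaCl, 1 mM DTPA, 2 μM H2O2, 30 μM Amplex Red, inhibitor or DMSO. Resorufin fluorescence (ex 530/em 580) read every 20 s at room temperature. Progress curves fitted for kobs at each concentration. kinact/KI derived from the kobs versus [I] fit or slope. Geometric mean of at least two experiments.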

[7] = Apparent permeability across RRCK cells; format: ADME, cell-based, Canis lupus familiaris, MDCKII-LE; settings: dog, MDCK
How it was run: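 Passive permeability measured in Ralph−Russ canine kidney (RRCK) cells, a low-transporter line isolated from Madin−Darby canine kidney cells; reported as P_app (10⁻⁶ cm/s).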

[8] = Fraction unbound in human plasma by equilibrium dialysis method; format: ADME, cell-free
How it was run: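 Fraction unbound in human plasma measured by equilibrium dialysis; mean of three individual determinations.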

Liver microsome = test: Intrinsic apparent clearance in human liver microsomes; format: ADME
How it was run: (§1)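 Stability incubations in NADPH-supplemented human liver microsomes or cryopreserved human hepatocytes. Total apparent intrinsic clearance scaled from the in vitro half-life; microsomes reported per mg protein, hepatocytes per 10⁶ cells.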

Hepatocyte = test: Intrinsic apparent clearance in human hepatocytes assessed per 10^6 cells; format: ADME, cell-based; how it was run: as §1
[9] = Plasma clearance in Wistar rat at 1 mg/kg, iv and 3 or 5 mg/kg, po; format: ADME, organism-based
How it was run: (§2)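 Male CD-1 mice (25−35 g), cannulated Wistar-Han rats (250 g), beagle dogs (12 kg) and cynomolgus monkeys (7 kg), fasted overnight and fed 1.0 or 2.0 h after dosing. iv 1 mg/kg in saline or 12% sulfobutyl ether β-cyclodextrin; po 3 or 5 mg/kg in 0.5% methylcellulose. Parameters calculated from plasma concentration−time data; mean ± SD for n = 3, individual values for n = 2.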

[10] = Plasma clearance in Beagle dog at 1 mg/kg, iv and 3 or 5 mg/kg, po; format: ADME, organism-based, Canis lupus familiaris; how it was run: as §2
[11] = Volume of distribution at steady state in Wistar rat at 1 mg/kg, iv and 3 or 5 mg/kg, po; format: ADME, organism-based; settings: in vivo, read-out: Vdss
How it was run: (§3)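 Male mice, rats, dogs and cynomolgus monkeys, fasted overnight, fed after dosing. Intravenous dose 1 mg/kg in saline or 12% sulfobutyl ether β-cyclodextrin; oral arm 3 or 5 mg/kg in 0.5% methylcellulose. Steady-state volume derived from plasma concentration−time data; mean ± SD for n = 3, individual values for n = 2.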

[12] = Volume of distribution at steady state in Beagle dog at 1 mg/kg, iv and 3 or 5 mg/kg, po; format: ADME, organism-based, Canis lupus familiaris; settings: in vivo, read-out: Vdss; how it was run: as §3
[13] = Elimination half life in Wistar rat at 1 mg/kg, iv and 3 or 5 mg/kg, po; format: ADME, organism-based; settings: in vivo, read-out: beta t1/2 (converted); how it was run: as §2
[14] = Elimination half life in Beagle dog at 1 mg/kg, iv and 3 or 5 mg/kg, po; format: ADME, organism-based, Canis lupus familiaris; settings: in vivo, read-out: beta t1/2 (converted); how it was run: as §2
[15] = Tmax in Wistar rat at 3 or 5 mg/kg, po; format: ADME, organism-based; settings: in vivo
How it was run: (§4)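 Male animals (CD-1 mice 25−35 g, cannulated Wistar-Han rats 250 g, beagle dogs 12 kg, cynomolgus monkeys 7 kg), fasted overnight and fed 1.0 or 2.0 h after dosing, water ad libitum. Oral dose 3 or 5 mg/kg in 0.5% methylcellulose. Parameters calculated from plasma concentration−time data; mean ± SD for n = 3, individual values for n = 2.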

[16] = Tmax in Beagle dog at 3 or 5 mg/kg, po; format: ADME, organism-based, Canis lupus familiaris; settings: in vivo; how it was run: as §4
[17] = Oral bioavailability in Wistar rat at 3 or 5 mg/kg; format: ADME, organism-based; settings: in vivo
How it was run: (§5)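 Male CD-1 mice, Wistar-Han rats, beagle dogs and cynomolgus monkeys, fasted overnight and fed after dosing. Given po at 3 or 5 mg/kg in 0.5% methylcellulose, with an iv reference dose of 1 mg/kg. Bioavailability derived from plasma concentration−time data; mean ± SD (n = 3) or individual values (n = 2).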

[18] = Oral bioavailability in Beagle dog at 3 or 5 mg/kg; format: ADME, organism-based, Canis lupus familiaris; settings: in vivo; how it was run: as §5
[19] = target: T2, Myeloperoxidase (Homo sapiens); test: (§6) Inhibition of peroxidase activity of MPO isolated from human polynuclear leukocytes using Amplex Red as substrate assessed as formation of resorufin measured every 20 secs by spectrophotometric analysis
Myeloperoxidase [20] = target: T3, Myeloperoxidase (Homo sapiens, UniProt P05164); test: as §6
T3 sequence (P05164 whole entry): T2 sequence (whole entry)

Myeloperoxidase [21] = target: T3, Myeloperoxidase; test: Irreversible inhibition of MPO in LPS-stimulated human whole blood after 4 hrs by Amplex Red/H2O2-based fluorescence plate reader analysis
How it was run: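 Heparinized whole blood from healthy human volunteers, stimulated with bacterial LPS and incubated with compound for 4 h. MPO captured on anti-MPO antibody plates and washed; residual activity measured with Amplex Red and H₂O₂. IC₅₀ reported as geometric mean [90% CI].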

Myeloperoxidase [22] = target: T3, Myeloperoxidase; test: Inhibition of peroxidase activity of MPO isolated from human polynuclear leukocytes using Amplex Red as substrate assessed as formation of resorufin after 300 secs by spectrophotometric analysis
[23] = target: T2, Myeloperoxidase (Homo sapiens); settings: 0.47 to 30 uM
[24] = target: T2, Myeloperoxidase (Homo sapiens); settings: 24 uM
[25] = target: T2, Myeloperoxidase (Homo sapiens); settings: 24 uM; remark: listed apart in the source

## CCCc1cc(=O)nc(SSc2nc(=O)cc(CCC)[nH]2)[nH]1
[1]
  Drug metabolism: metabolite_detected

## CCCc1cc(=O)nc(S(=O)O)[nH]1
[1]
  Drug metabolism: metabolite_detected

## COc1ccc(-c2cc(=O)nc(SC[C@H](NC(=O)CC[C@H](N)C(=O)O)C(=O)NCC(=O)O)n2CCOC(C)C)c(OC)c1
[2]
  Retention_time: 15.7 min

## CCCc1cc(=O)nc(S(=O)(=O)O)[nH]1
[1]
  Drug metabolism: metabolite_detected

## COc1ccc(-c2cc(=O)nc3n2CCO3)c(OC)c1
[3]
  Retention_time: 14.99 min

## COc1ccc(-c2cc(=O)[nH]c(=S)n2CC(=O)NCCN)c(OC)c1
[4]
  log(ratio): < 0.5
[5]
  logD: -1.4
[6]
  log(ratio): 4.03
[7]
  Papp: 15 nm/s
[8]
  fraction unbound: 0.9
Liver microsome
  CLH(app): < 8 µL/min/mg
Hepatocyte
  CLH(app): < 6 µL/min
[9]
  clearance: 2.32 L/h/kg
[10]
  clearance: 0.246 L/h/kg
[11]
  Vd: 0.59 L/kg
[12]
  Vd: 0.86 L/kg
[13]
  half-life: 48.6 min
[14]
  half-life: 155 min
[15]
  Tmax: 45 min
[16]
  Tmax: 60 min
[17]
  bioavailability: 3%
[18]
  bioavailability: 8%

## COc1ccc(-c2cc(=O)[nH]c(=S)n2CCOC(C)C)c(OC)c1
[4]
  log(ratio): < 0.5
[5]
  logD: 2.6
[19]
  pKinact: 2.43
Myeloperoxidase [20]
  Ki: 0.501 µM
[6]
  log(ratio): 3.87
Myeloperoxidase [21]
  IC50: 11 µM
[2]
  Retention_time: 25.4 min
[7]
  Papp: 260 nm/s
Liver microsome
  CLH(app): 11 µL/min/mg

## COc1ccccc1-c1cc(=O)[nH]c(=S)[nH]1
[4]
  log(ratio): 2.86
[5]
  logD: 1.3
[6]
  log(ratio): 3.36
Myeloperoxidase [21]
  IC50: 6.2 µM

## CCCc1cc(=O)[nH]c(=S)[nH]1 [PROPYLTHIOURACIL]
Myeloperoxidase [22]
  IC50: 2.81 µM
Myeloperoxidase [21]
  IC50: 5.7 µM
[23]
  inhibition: tde
[24]
  inhibition: Active
[25]
  inhibition: inactive
